Results reported in ChEMBL document CHEMBL1154675, “Identification of death-associated protein kinases inhibitors using structure-based virtual screening” (J Med Chem, 2009).
Values belong to the molecule of their own block, whether it stands above or below them. The source made the active and inactive calls. The rule behind the calls is not given here.

Assays:
[1] = target: T1, Death-associated protein kinase 3 (Homo sapiens, UniProt O43293); test: Inhibition of DAPK3 at 10 uM
Summary of the method: (§1)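 Single-concentration screen of recombinant DAPK3 in the standard Z'-LYTE Ser/Thr 13 peptide reaction: peptide substrate and ATP in 50 mM HEPES pH 7.4, 10 mM MgCl2, 0.01% Brij-35, 0.5% DMSO. Percent inhibition of enzyme activity was read at the stated final compound concentration.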
Target sequence in this assay (O43293 whole entry, looked up): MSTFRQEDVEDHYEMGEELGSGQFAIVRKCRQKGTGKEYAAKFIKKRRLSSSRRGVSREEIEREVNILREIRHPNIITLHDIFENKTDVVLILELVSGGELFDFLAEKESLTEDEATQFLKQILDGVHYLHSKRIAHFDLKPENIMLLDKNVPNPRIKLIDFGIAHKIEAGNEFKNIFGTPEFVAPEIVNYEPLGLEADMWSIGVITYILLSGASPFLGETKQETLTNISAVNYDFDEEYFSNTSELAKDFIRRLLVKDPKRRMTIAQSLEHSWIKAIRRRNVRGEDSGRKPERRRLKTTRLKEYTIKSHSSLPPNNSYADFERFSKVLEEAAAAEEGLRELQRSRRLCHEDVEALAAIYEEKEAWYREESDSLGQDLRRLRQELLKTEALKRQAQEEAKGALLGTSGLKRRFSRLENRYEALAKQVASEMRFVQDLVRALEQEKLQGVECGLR

[2] = target: T1, Death-associated protein kinase 3; test: Inhibition of DAPK3 at 1 uM; summary of the method: as §1
Target sequence in this assay (O43293 whole entry, looked up): as above

[3] = target: Tyrosine-protein kinase ABL1 (Homo sapiens) (UniProt P00519); test: Inhibition of ABL at 10 uM
[4] = target: Mitogen-activated protein kinase 3 (Homo sapiens) (UniProt P27361); test: Inhibition of Erk1 at 10 uM
[5] = target: Serine/threonine-protein kinase MARK1 (Homo sapiens) (UniProt Q9P0L2); test: Inhibition of MARK1 at 10 uM
[6] = target: Protein kinase C zeta type (Homo sapiens) (UniProt Q05513); test: Inhibition of PKCzeta at 10 uM
[7] = target: RAC-alpha serine/threonine-protein kinase (Homo sapiens) (UniProt P31749); test: Inhibition of AKT1 at 10 uM
[8] = target: Receptor-type tyrosine-protein kinase FLT3 (Homo sapiens) (UniProt P36888); test: Inhibition of FLT3 at 10 uM
[9] = target: MAP kinase-activated protein kinase 2 (Homo sapiens) (UniProt P49137); test: Inhibition of MAPKAPK2 at 10 uM
Summary of the method: (§2)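 Selectivity panel run with ProfilerPro kinase kits following the kit protocol. Activity against each kinase was reported as an IC50 range: below 1 μM, between 1 and 10 μM, or above 10 μM.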

[10] = target: Serine/threonine-protein kinase D2 (Homo sapiens) (UniProt Q9BZL6); test: Inhibition of PKD2 at 10 uM
[11] = target: RAC-beta serine/threonine-protein kinase (Homo sapiens) (UniProt P31751); test: Inhibition of AKT2 at 10 uM
[12] = target: Tyrosine-protein kinase Fyn (Homo sapiens) (UniProt P06241); test: Inhibition of FYN at 10 uM; summary of the method: as §2
[13] = target: Hepatocyte growth factor receptor (Homo sapiens) (UniProt P08581); test: Inhibition of MET at 10 uM; summary of the method: as §2
[14] = Inhibition of PKGalpha at 10 uM
[15] = Inhibition of AMPK at 10 uM
[16] = target: Glycogen synthase kinase-3 beta (Homo sapiens) (UniProt P49841); test: Inhibition of GSK3-beta at 10 uM
[17] = target: Ribosomal protein S6 kinase alpha-5 (Homo sapiens) (UniProt O75582); test: Inhibition of MSK1 at 10 uM; summary of the method: as §2
[18] = target: MAP kinase-activated protein kinase 5 (Homo sapiens) (UniProt Q8IW41); test: Inhibition of PRAK at 10 uM; summary of the method: as §2
[19] = target: Aurora kinase A (Homo sapiens) (UniProt O14965); test: Inhibition of AurA at 10 uM
[20] = target: Mitogen-activated protein kinase kinase kinase kinase 4 (Homo sapiens) (UniProt O95819); test: Inhibition of HGK at 10 uM
[21] = target: Serine/threonine-protein kinase 3 (Homo sapiens) (UniProt Q13188); test: Inhibition of MST2 at 10 uM; summary of the method: as §2
[22] = target: Rho-associated protein kinase 2 (Homo sapiens) (UniProt O75116); test: Inhibition of ROCK2 at 10 uM
[23] = target: Tyrosine-protein kinase BTK (Homo sapiens) (UniProt Q06187); test: Inhibition of BTK at 10 uM; summary of the method: as §2
[24] = target: Insulin-like growth factor 1 receptor (Homo sapiens) (UniProt P08069); test: Inhibition of IGF1R at 10 uM
[25] = target: Mitogen-activated protein kinase 14 (Homo sapiens) (UniProt Q16539); test: Inhibition of p38alpha at 10 uM
[26] = target: Ribosomal protein S6 kinase alpha-1 (Homo sapiens) (UniProt Q15418); test: Inhibition of RSK1 at 10 uM; summary of the method: as §2
[27] = Inhibition of CAMK2 at 10 uM
[28] = target: Insulin receptor (Homo sapiens) (UniProt P06213); test: Inhibition of INSR at 10 uM
[29] = target: Serine/threonine-protein kinase PAK 2 (Homo sapiens) (UniProt Q13177); test: Inhibition of PAK2 at 10 uM
[30] = target: Proto-oncogene tyrosine-protein kinase Src (Homo sapiens) (UniProt P12931); test: Inhibition of SRC at 10 uM
[31] = target: Calcium/calmodulin-dependent protein kinase type IV (Homo sapiens) (UniProt Q16566); test: Inhibition of CAMK4 at 10 uM; summary of the method: as §2
[32] = target: Interleukin-1 receptor-associated kinase 4 (Homo sapiens) (UniProt Q9NWZ3); test: Inhibition of IRAK4 at 10 uM; summary of the method: as §2
[33] = target: Serine/threonine-protein kinase pim-2 (Homo sapiens) (UniProt Q9P1W9); test: Inhibition of PIM2 at 10 uM
[34] = target: Cyclin-dependent kinase 2 (Homo sapiens) (UniProt P24941); test: Inhibition of CDK2 at 10 uM; summary of the method: as §2
[35] = target: Tyrosine-protein kinase Lck (Homo sapiens) (UniProt P06239); test: Inhibition of LCK at 10 uM; summary of the method: as §2
[36] = Inhibition of PKA at 10 uM
[37] = target: MAP/microtubule affinity-regulating kinase 3 (Homo sapiens) (UniProt P27448); test: Inhibition of c-TAK1 at 10 uM; summary of the method: as §2
[38] = target: Serine/threonine-protein kinase Chk1 (Homo sapiens) (UniProt O14757); test: Inhibition of CHK1 at 10 uM; summary of the method: as §2
[39] = target: Tyrosine-protein kinase Lyn (Homo sapiens) (UniProt P07948); test: Inhibition of LYN at 10 uM; summary of the method: as §2
[40] = target: Protein kinase C beta type (Homo sapiens) (UniProt P05771); test: Inhibition of PKCbeta2 at 10 uM
[41] = target: RAF proto-oncogene serine/threonine-protein kinase (Homo sapiens) (UniProt P04049); test: Inhibition of c-Raf at 10 uM
[42] = target: Serine/threonine-protein kinase Chk2 (Homo sapiens) (UniProt O96017); test: Inhibition of CHK2 at 10 uM; summary of the method: as §2
[43] = target: Casein kinase I isoform delta (Homo sapiens, UniProt P48730); test: Inhibition of CK1delta; summary of the method: as §2
[44] = target: Fibroblast growth factor receptor 1 (Homo sapiens, UniProt P11362); test: Inhibition of FGFR1; summary of the method: as §2
[45] = Inhibition of p70S6K
Summary of the method: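 Selectivity panel of kinases run with a commercial profiling kit according to the kit protocol. Inhibition is reported only as IC50 bands: below 1 μM, 1–10 μM, or above 10 μM.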

[46] = target: Death-associated protein kinase 1 (Homo sapiens, UniProt P53355); test: Inhibition of DAPK1
Summary of the method: (§3)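 IC50 runs used the Z'-LYTE Ser/Thr 13 peptide format. Human recombinant DAPK1 was at 2.6 μg/mL final; DAPK3 was recombinant. Each kinase was incubated with 10 μM ATP and a range of inhibitor concentrations in 50 mM HEPES pH 7.4, 10 mM MgCl2, 0.01% Brij-35, 0.5% DMSO, with peptide substrate.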

[47] = target: Dual specificity tyrosine-phosphorylation-regulated kinase 1A (Homo sapiens, UniProt Q13627); test: Inhibition of […]; summary of the method: as §2
[48] = target: Vascular endothelial growth factor receptor 2 (Homo sapiens, UniProt P35968); test: Inhibition of KDR; summary of the method: as §2
[49] = target: T1, Death-associated protein kinase 3; test: Inhibition of DAPK3; summary of the method: as §3
Target sequence in this assay (O43293 whole entry): as the sequence (O43293 whole entry, looked up) above

[50] = target: Mitogen-activated protein kinase 1 (Homo sapiens, UniProt P28482); test: Inhibition of Erk2; summary of the method: as §2
[51] = target: Serine/threonine-protein kinase Sgk1 (Homo sapiens, UniProt O00141); test: Inhibition of SGK1; summary of the method: as §2
[52] = target: Tyrosine-protein kinase SYK (Homo sapiens) (UniProt P43405); test: Inhibition of SYK at 10 uM

Sequence of Tyrosine-protein kinase ABL1 (Homo sapiens) (P00519 whole entry): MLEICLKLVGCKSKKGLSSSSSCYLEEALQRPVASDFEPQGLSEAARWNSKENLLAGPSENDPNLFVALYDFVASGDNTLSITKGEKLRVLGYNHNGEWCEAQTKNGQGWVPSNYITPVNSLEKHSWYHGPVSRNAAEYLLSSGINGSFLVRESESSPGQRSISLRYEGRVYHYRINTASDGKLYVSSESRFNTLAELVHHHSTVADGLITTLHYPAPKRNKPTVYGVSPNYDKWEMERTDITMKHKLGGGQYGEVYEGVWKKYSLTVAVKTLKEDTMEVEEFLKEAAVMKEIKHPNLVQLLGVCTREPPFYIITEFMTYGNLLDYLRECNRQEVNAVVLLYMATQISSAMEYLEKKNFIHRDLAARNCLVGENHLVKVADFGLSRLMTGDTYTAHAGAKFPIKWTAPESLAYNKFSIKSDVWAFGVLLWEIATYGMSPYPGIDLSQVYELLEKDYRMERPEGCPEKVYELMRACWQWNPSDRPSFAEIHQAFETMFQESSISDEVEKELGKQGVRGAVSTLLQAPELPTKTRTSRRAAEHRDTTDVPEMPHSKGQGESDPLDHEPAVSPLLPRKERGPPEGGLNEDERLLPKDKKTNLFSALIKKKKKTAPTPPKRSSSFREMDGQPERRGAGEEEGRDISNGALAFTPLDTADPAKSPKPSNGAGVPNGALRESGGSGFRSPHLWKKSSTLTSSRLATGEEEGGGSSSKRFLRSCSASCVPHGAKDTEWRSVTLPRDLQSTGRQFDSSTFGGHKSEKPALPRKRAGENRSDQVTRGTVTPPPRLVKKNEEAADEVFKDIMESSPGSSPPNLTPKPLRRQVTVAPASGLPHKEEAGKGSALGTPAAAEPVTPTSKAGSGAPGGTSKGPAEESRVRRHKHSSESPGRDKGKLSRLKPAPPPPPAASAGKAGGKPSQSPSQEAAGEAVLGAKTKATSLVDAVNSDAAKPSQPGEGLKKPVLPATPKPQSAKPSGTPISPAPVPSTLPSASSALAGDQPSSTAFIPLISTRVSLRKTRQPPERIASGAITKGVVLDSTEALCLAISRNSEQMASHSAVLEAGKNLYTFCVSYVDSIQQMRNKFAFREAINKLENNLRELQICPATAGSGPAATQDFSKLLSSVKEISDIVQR
Sequence of Tyrosine-protein kinase Lck (Homo sapiens) (P06239 2-509 limits assumed): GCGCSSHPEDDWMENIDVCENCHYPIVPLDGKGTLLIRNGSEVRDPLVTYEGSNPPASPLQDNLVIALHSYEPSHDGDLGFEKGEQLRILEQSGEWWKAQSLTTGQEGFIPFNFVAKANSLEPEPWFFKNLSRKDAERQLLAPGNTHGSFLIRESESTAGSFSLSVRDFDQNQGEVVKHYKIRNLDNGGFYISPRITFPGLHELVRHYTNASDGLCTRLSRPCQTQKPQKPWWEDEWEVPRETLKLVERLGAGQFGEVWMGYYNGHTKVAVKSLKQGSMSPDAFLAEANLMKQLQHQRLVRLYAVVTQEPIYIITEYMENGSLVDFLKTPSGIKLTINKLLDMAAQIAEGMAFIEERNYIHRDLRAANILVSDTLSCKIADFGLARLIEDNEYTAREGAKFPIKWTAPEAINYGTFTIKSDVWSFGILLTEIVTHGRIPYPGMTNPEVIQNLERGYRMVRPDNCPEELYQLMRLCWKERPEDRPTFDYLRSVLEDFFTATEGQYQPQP
Sequence of Fibroblast growth factor receptor 1 (P11362 whole entry): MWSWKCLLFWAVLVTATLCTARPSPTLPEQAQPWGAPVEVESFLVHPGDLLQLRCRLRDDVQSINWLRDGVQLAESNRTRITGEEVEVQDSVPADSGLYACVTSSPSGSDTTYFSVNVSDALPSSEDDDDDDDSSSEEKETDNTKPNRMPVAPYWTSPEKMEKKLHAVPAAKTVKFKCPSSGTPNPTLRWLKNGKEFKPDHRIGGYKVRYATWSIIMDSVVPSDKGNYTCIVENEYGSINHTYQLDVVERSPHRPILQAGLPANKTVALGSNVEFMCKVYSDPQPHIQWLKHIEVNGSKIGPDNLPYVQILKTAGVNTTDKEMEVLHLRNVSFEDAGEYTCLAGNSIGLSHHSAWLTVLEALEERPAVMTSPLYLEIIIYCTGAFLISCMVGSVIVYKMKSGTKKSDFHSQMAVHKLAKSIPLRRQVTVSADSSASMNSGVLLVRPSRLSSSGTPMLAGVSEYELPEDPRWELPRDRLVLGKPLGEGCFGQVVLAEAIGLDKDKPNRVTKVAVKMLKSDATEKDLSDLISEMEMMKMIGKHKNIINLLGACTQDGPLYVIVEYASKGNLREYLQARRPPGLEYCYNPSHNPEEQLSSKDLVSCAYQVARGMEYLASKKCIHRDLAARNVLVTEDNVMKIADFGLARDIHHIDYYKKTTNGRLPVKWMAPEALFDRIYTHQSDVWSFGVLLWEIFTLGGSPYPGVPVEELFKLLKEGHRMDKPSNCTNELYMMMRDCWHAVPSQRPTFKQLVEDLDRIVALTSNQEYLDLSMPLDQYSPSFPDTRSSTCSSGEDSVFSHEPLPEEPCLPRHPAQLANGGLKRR
Sequence of Rho-associated protein kinase 2 (Homo sapiens) (O75116 whole entry, looked up): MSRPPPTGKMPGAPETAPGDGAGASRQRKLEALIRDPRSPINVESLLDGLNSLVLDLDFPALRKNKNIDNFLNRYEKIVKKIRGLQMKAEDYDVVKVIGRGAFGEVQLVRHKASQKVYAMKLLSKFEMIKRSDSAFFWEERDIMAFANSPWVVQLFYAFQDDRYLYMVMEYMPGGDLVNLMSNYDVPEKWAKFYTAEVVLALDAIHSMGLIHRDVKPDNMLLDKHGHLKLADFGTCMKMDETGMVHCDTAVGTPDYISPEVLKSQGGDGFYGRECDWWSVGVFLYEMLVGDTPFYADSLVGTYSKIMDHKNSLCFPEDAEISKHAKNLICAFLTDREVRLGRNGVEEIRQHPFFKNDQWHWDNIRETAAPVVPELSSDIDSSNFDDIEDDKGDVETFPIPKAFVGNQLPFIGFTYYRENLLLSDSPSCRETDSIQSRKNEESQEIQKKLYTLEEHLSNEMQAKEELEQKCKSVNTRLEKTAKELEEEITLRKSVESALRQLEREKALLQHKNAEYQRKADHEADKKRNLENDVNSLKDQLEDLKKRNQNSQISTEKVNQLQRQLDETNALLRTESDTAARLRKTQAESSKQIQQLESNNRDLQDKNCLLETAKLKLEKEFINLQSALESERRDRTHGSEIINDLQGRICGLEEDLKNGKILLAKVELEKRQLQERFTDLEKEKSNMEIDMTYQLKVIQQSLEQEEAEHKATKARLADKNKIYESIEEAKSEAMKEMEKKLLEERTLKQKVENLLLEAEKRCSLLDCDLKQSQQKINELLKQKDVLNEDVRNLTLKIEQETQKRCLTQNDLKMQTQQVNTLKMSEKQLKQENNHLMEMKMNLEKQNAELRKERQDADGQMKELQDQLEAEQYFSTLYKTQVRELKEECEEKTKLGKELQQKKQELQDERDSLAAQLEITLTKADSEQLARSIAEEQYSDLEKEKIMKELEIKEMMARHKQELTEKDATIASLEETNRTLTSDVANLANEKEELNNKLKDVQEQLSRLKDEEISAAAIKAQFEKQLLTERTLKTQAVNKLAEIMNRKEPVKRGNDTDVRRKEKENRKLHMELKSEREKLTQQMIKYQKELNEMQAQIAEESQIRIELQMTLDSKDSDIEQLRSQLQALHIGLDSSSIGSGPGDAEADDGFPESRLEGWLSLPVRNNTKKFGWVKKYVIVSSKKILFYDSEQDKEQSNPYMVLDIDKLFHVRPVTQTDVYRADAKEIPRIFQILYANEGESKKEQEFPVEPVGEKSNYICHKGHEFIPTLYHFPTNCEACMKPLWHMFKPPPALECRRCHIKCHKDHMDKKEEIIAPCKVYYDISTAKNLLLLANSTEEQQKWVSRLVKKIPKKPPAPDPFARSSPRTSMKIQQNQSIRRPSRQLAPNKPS
Sequence of RAF proto-oncogene serine/threonine-protein kinase (Homo sapiens) (P04049 whole entry): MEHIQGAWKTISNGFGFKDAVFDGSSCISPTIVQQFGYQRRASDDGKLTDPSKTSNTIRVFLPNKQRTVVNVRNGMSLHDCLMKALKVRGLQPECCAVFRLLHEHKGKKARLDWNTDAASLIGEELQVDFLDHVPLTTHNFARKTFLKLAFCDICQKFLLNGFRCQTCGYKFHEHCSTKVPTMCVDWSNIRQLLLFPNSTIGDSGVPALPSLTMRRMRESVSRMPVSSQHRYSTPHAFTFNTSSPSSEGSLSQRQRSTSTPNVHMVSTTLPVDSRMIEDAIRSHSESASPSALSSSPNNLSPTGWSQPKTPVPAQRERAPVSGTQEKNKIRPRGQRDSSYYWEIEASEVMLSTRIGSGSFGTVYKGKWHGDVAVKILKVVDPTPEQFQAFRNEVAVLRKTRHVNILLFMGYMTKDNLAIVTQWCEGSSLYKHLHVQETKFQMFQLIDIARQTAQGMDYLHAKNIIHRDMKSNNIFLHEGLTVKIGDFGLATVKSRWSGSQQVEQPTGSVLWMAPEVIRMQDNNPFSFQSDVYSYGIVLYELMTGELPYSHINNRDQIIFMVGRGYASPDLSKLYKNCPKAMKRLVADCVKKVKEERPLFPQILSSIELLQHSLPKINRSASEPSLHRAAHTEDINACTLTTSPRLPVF

SMILES: O=C1OC(c2cccc(Cl)c2[N+](=O)[O-])=N/C1=C\c1cccnc1
inhibition [1]: 58%
inhibition [2]: 3%

SMILES: Cc1cccc2c(C(=O)O)cc(-c3ccncc3)nc12
inhibition [1]: 72%
inhibition [2]: 2%

SMILES: O=C1OC(c2ccccc2)=N/C1=C\c1cccnc1
inhibition [1]: 84%
inhibition [2]: 71%

SMILES: O=C1OC(C23CC4CC(CC(C4)C2)C3)=N/C1=C\c1cccnc1
inhibition [1]: 58%
inhibition [2]: 3%

SMILES: Cc1ccccc1C1=N/C(=C\c2cccnc2)C(=O)O1
inhibition [1]: 58%
inhibition [2]: 3%

SMILES: Cc1ccc2nc(-c3ccncc3)cc(C(=O)O)c2c1
inhibition [1]: 58%
inhibition [2]: 3%

SMILES: Cc1c(O)ccc2c(CN3CCN(C)CC3)cc(=O)oc12
inhibition [1]: 54%
inhibition [2]: 12%

inhibition [3]: inactive
inhibition [4]: inactive
inhibition [5]: inactive
inhibition [6]: inactive
inhibition [7]: inactive
inhibition [8]: inactive
inhibition [9]: inactive
inhibition [10]: inactive
inhibition [11]: inactive
inhibition [12]: inactive
inhibition [13]: inactive
inhibition [14]: inactive
inhibition [15]: inactive
inhibition [16]: inactive
inhibition [17]: inactive
inhibition [18]: inactive
inhibition [19]: inactive
inhibition [20]: inactive
inhibition [21]: inactive
inhibition [22]: inactive
inhibition [23]: inactive
inhibition [24]: inactive
inhibition [25]: inactive
inhibition [26]: inactive
inhibition [27]: inactive
inhibition [28]: inactive
inhibition [29]: inactive
inhibition [30]: inactive
inhibition [31]: inactive
inhibition [32]: inactive
inhibition [33]: inactive
inhibition [34]: inactive
inhibition [35]: inactive
inhibition [36]: inactive
inhibition [37]: inactive
inhibition [38]: inactive
inhibition [39]: inactive
inhibition [40]: inactive
inhibition [41]: inactive
inhibition [42]: inactive
IC50 [43]: > 10 µM
IC50 [44]: > 10 µM
IC50 [45]: < 10 µM
IC50 [47]: > 10 µM
IC50 [48]: > 10 µM
IC50 [50]: > 10 µM
IC50 [51]: > 10 µM
inhibition [52]: inactive
SMILES: O=C1OC(/C=C/c2ccccc2)=NC/1=C\c1cccnc1
inhibition [1]: 58%
inhibition [2]: 3%
IC50 [46]: < 1 µM
IC50 [49]: < 1 µM
